# Results published in the array DNA melting data of Ke et al. (doi:10.1101/2024.01.08.574731).
# How the values were obtained:
# [1] = melting temperature; fluorescence melt of hairpins on a sequencing array, two-state fit, raised by 9.35 °C to match UV melts; conditions: sodium 0.088 M
# Procedure, shortened: (§1)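 Cy3 signals were normalised both to pre-quench Cy3 and to control constructs. They came from library hairpins carrying annealed Cy3 and quencher oligos on a sequenced MiSeq flow cell, imaged in 50 mM Na-HEPES pH 8.0, 25 mM NaCl, in 2.5 °C steps up to 60 °C. Bootstrapped two-state fits gave melting temperature and folding enthalpy, and four replicates were combined by inverse variance. Fitted temperatures were then raised by 9.35 °C to match UV melts.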
# [2] = folding enthalpy; higher = less favourable; fluorescence melt of hairpins on a sequencing array, two-state fit; conditions: sodium 0.088 M
# Procedure, shortened: as §1
Sequence,Tm [1] [°C],folding enthalpy [2] [kcal/mol]
GCTACCGAAAGGTTAGC ((((((....))).))),52.7,-28
GCTACCGGAAACAGTAGC (((((.(....).))))),40.6,-34.3
GCTACGACGAAAGTCAGC (((..(((....)))))),37,-17
GCTACGCGAAAGCCAAGC (((..((....))..))),34.9,-13.3
GCTACGCGAAAGCCTCGC ((.(.((....)).).)),18.1,-7.35
GCTACGCGAAAGCTCAGC (((..((....))..))),37,-13.1
GCTACGGCGAAAGCCAGC (((..(((....)))))),42.9,-13.3
GCTACTCCGAAAGGAAGC (((..(((....)))))),30.1,-17.9
GCTACTCGAAAGAGAAGC (((.(((....))).))),50.4,-28.6
GCTACTCGAAAGAGCAGC (((.(((....))).))),49.6,-37.7
GCTACTGAAAAGTAGC ((((((....)))))),56.7,-35.1
GCTACTGGAAACAGCAGC (((.(((....))).))),44.7,-28.7
GCTAGAGGAAACTTTAGC ((((.((....)).)))),35,-20.8
GCTAGCGAAAGCTAAAGC ((((((....)))..))),46,-19.1
GCTAGCGAAAGCTACAGC ((((((....)))..))),39.6,-15.5
GCTAGCGAAAGCTTGAGC ((((((....)))..))),41.2,-13.5
GCTAGGCGAAAGCACAGC (((..((....))..))),46.3,-19.4
GCTAGGCGAAAGCAGAGC (((..((....))..))),53.3,-23.5
GCTAGGCGAAAGCATAGC ((((.((....)).)))),64.6,-32.7
GCTAGGCGAAAGCATCGC ((.(.((....)).).)),38,-15.9
GCTAGGCGAAAGCATGGC ((.(.((....)).).)),50.1,-20.7
GCTAGGCGAAAGCCCTGC ((..(((....)))..)),39.8,-12.3
GCTAGGCGAAAGCCTTGC ((.((((....)))).)),61.8,-21.1

Sequence,Tm [1] [°C],folding enthalpy [2] [kcal/mol]
GCTAGGCGAAAGCGTGGC ((.(.((....)).).)),49.8,-19.5
GCTAGGCGAAAGCTTAGC ((((.((....)).)))),61,-31.1
GCTAGGGAAACCTAGC ((((((....)))))),58.4,-36.9
GCTAGTCGAAAGACAGC (((.(((....)))))),52.1,-24.8
GCTAGTGGAAACACCAGC (((.(((....))).))),39.2,-23.6
GCTATAACGAAAGTTAGC (((..(((....)))))),37.5,-19.8
GCTATACGAAAGTACAGC (((.(((....))).))),41.8,-30.2
GCTATACGAAAGTAGAGC (((.(((....))).))),53.4,-38.3
GCTATAGAAATATAGC ((((((....)))))),42.8,-32.9
GCTATAGGAAACTATAGC (((((((....))))))),53.2,-39.5
GCTATAGGAAACTGTAGC ((((.((....)).)))),43.5,-32.8
GCTATATCGAAAGATAGC (((..(((....)))))),36.2,-25.2
GCTATCGAAAGATAAGC ((((((....))).))),45,-26.7
GCTATCGAAAGATCCAGC ((((((....)))..))),26.1,-13.3
GCTATCGAAAGATTGAGC ((((((....)))..))),32.9,-20.5
GCTATCGCGAAAGCGAGC (((..(((....)))))),39.2,-10.3
GCTATCGGAAACGATAAC (.(((((....))))).),34.5,-17.4
GCTATCGGAAACGATAGC (((((((....))))))),64.3,-52.4
GCTATGCGAAAGCAAGGC ((..(((....)))..)),42.5,-18.4
GCTATGCGAAAGCACCGC ((..(((....)))..)),31.9,-8.22
GCTATGCGAAAGCCAAGC (((..((....))..))),36.5,-16.7
GCTATGCGAAAGCCTCGC ((.(.((....)).).)),32.2,-11.5
GCTATGCGAAAGCGTAGC ((((.((....)).)))),65.7,-34.5

Sequence,Tm [1] [°C],folding enthalpy [2] [kcal/mol]
GCTATGGGAAACCATGGC ((.((((....)))).)),50.9,-41
GCTATGGGAAACTATAGC (((((.(....).))))),43.7,-33.3
GCTATTGGAAACAACAGC (((.(((....))).))),33.7,-16.9
GCTATTGGAAACAATGGC ((.((((....)))).)),45.7,-36.1
GCTATTTCGAAAGAAAGC (((..(((....)))))),28.3,-12.5
GCTCAGCCGAAAGGCAGC (((..(((....)))))),41.1,-13.1
GCTCAGCGAAAGCTCGGC ((..(((....)))..)),39.5,-14.5
GCTCAGGGAAACCTGAAC (.(((((....))))).),37.7,-17.4
GCTCAGGGAAACCTGGGC ((.((((....)))).)),54.4,-39.6
GCTCATACGAAAGTAAGC (((..(((....)))))),28,-9.13
GCTCATGAAAATGAGC ((((((....)))))),63.6,-38.5
GCTCCACGAAAGTGAAGC (((.(((....))).))),51.2,-30.2
GCTCCAGGAAACTGGGGC ((.((((....)))).)),57.6,-39.6
GCTCCCGAAAGGGAAGC ((((((....))).))),59.3,-31.8
GCTCCCGAAAGGGCCAGC ((((((....)))..))),34.8,-11.7
GCTCCCGCGAAAGCGAGC (((..(((....)))))),37.5,-10.7
GCTCCCGGAAACGAGAGC ((((.((....)).)))),49.2,-36.5
GCTCCCGGAAACGGAAGC (((.(((....))).))),50,-28.6
GCTCCGCGAAAGCACAGC (((..((....))..))),31.3,-8.71
GCTCCGCGAAAGCCTAGC (((..((....))..))),34.7,-10.7
GCTCCGCGAAAGCGATGC ((..(((....)))..)),40.8,-13.3
GCTCCGCGAAAGCGCAGC (((.(((....))).))),45.5,-29.8
GCTCCGCGAAAGCGGCGC ((.((((....)))).)),65.1,-18.6

Sequence,Tm [1] [°C],folding enthalpy [2] [kcal/mol]
GCTCCGCGAAAGCTGGGC ((.(.((....)).).)),44.9,-21.5
GCTCCGCGAAAGCTTAGC (((..((....))..))),35.1,-14.4
GCTCCGGGAAACCGGGGC ((.((((....)))).)),63.8,-43
GCTCCTCCGAAAGGAAGC (((..(((....)))))),34.2,-15.9
GCTCCTCGAAAGAGAGC (((.(((....)))))),49.2,-30
GCTCCTCGAAAGAGCAGC (((.(((....))).))),40.6,-21.5
GCTCCTGAAAAGGAGC ((((((....)))))),68.5,-42.6
GCTCGAGGAAACTTGGGC ((.(.((....)).).)),37.4,-19.4
GCTCGCCGAAAGGCAGC (((.(((....)))))),62.6,-19.9
GCTCGCGAAAGCGAAGC ((((((....))).))),65.3,-17.6
GCTCGCGAAAGCGAGAGC ((((((....)))..))),66.7,-9.87
GCTCGCGAAAGCGGAAGC ((((((....)))..))),53.2,-16.3
GCTCGCGAAAGCGTAAGC ((((((....)))..))),51.3,-13.4
GCTCGCGAAAGCGTCAGC ((((((....)))..))),41.4,-12.3
GCTCGCGGAAACGCAAGC (((.(((....))).))),49.8,-28.7
GCTCGGCGAAAGCAGCGC ((.(.((....)).).)),58.5,-14
GCTCGGCGAAAGCAGGGC ((.(.((....)).).)),67.7,-14
GCTCGGCGAAAGCCCCGC ((..(((....)))..)),44.6,-4.44
GCTCGGCGAAAGCCCGGC ((..(((....)))..)),56.9,-7.98
GCTCGGCGAAAGCCCTGC ((..(((....)))..)),53.4,-7.65
GCTCGGCGAAAGCGCAGC (((..((....))..))),51.1,-9.7
GCTCGGCGAAAGCTTAGC (((..((....))..))),40.9,-15.3
